NR2E3 ag-1: activates human photoreceptor nuclear receptor NR2E3; AID 2300; 320,000 compounds, 0.12% hits; inhibition of corepressor binding, % at 4.78 µM; GST-NR2E3/biotin-RetCOR TR-FRET, 1536-well;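 active means percent inhibition above the cutoff of mean plus 3 SD of all tested compounds, set per screening campaign, cut at about 20% in these data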;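 further: 0% = DMSO wells and 100% = biotin wells as full block of FRET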
Target sequence (Q9Y5X4 whole entry, looked up): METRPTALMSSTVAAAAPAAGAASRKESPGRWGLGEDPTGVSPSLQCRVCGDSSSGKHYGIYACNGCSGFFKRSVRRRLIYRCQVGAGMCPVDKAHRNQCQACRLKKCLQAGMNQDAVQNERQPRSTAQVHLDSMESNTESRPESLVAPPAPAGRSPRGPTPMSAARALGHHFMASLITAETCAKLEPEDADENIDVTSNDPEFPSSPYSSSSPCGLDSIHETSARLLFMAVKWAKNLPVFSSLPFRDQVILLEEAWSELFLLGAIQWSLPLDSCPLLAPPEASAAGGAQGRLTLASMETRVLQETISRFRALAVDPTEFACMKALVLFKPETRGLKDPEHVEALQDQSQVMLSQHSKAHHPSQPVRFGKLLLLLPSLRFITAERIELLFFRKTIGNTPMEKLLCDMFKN
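Material: NR2E3–RetCOR corepressor complex / Incubation: Compound–protein incubation for 5 h at 4 °C / Dosing: compound at 4.8 µM, single dose / Detection: time-resolved FRET / Benchmarks: high control biotin, low control 0.6% DMSO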
PG9 Ab binder: small molecules binding HIV-1 gp120 antibody PG9; TR-FRET gp120-PG9 antibody binding; inhibition, % at 6.7 µM; 360,000 compounds, 0.43% hits; in the data active means inhibition above about 8.5%
Rev-erbA mod: modulators of human Rev-erb alpha DNA binding; 370,000 compounds, 0.79% hits; P20393; AID 1259318; Rev-erbα–FITC-DNA binding, fluorescence polarization, 90 min; activity, % at 10 µM;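 active means activity above about 14%, limit read from the data; passing the limit was not always enough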;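 further: 0% = DMSO wells with 35 nM protein and 100% = DMSO wells with 750 nM protein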
rCAG binder: molecules binding r(CAG) RNA repeats. r(CAG) RNA repeat, TO-PRO-1 dye displacement fluorescence. inhibition, % at 3 µM. 370,000 compounds, 1.3% hits. AID 651821;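 active means inhibition above the plate cutoff, the mean of all test compounds on that plate plus 3 SD, cut at about 35% in these data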;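 further: 0% = DMSO alone and 100% = 100 µM mitoxantrone as full dye displacement; higher means more dye released from RNA so lower well fluorescence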
NR2E3 ag-2: activates human NR2E3 receptor | CHO-S Gal4-NCOR/VP16-NR2E3 two-hybrid, luciferase | 360,000 compounds, 0.35% hits | inhibition of corepressor binding, % at 3.98 µM | AID 602229;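 active means inhibition above the mean of all tested compounds plus 3 SD, cut at about 70% in these data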;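 further: 0% = DMSO with NR2E3 transfected cells and 100% = cells lacking NR2E3 construct; higher means lower luciferase signal from less NR2E3 corepressor binding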
NR2E3 agonist cf: NR2E3 (human) agonism, confirmation. cell-free NR2E3 corepressor release, TR-FRET, 5 h. activation (reported as inhibition), % at 3.98 µM. AID 2379. 360 compounds, 39% hits. shares compounds with NR2E3 ag-1; in the data active means activation above about 20%
PPARg-NCOR2 ag: releases PPARgamma from NCOR2 in NR2E3 counter-screen. 360 compounds, 45% hits. AID 504787. TR-FRET PPARg-NCOR2 coregulator interaction, biochemical. inhibition, % at 3.98 µM. shares compounds with NR2E3 ag-1; in the data active means inhibition above about 20%;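 further: 0% = DMSO vehicle and 100% = wells without protein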
PG9 binder conf: confirmation of small molecules binding HIV-1 gp120 antibody PG9 | shares compounds with PG9 Ab binder | 1,500 compounds, 90% hits | inhibition, % at 6.7 µM | TR-FRET PG9 antibody binding, biochemical | AID 651571; in the data active means inhibition above about 9%
PGV04 Ab binding: binds control antibody PGV04 in PG9 binder counter-screen; TR-FRET PGV04 antibody-gp120 binding, biochemical; inhibition, % at 6.7 µM; AID 651604; shares compounds with PG9 Ab binder; 1,500 compounds, 95% hits; in the data active means inhibition above about 9.5%
PG9 bind DR: small molecules binding HIV-1 gp120 antibody PG9; shares compounds with PG9 Ab binder; 95 tested, under 10 active; AID 651848; IC50, µM; TR-FRET PG9 antibody-gp120 binding inhibition; in the data active means IC50 below about 10 µM
PGV04 DR counter: binds control antibody PGV04 in PG9 counter-screen. shares compounds with PG9 Ab binder. TR-FRET binding to control antibody PGV04. IC50, µM. 95 compounds, 20% hits. AID 651937
PG126 binding DR: binds control antibody PG126 in PG9 counter-screen. shares compounds with PG9 Ab binder. TR-FRET binding to antibody PG126, counterscreen. IC50, µM. 95 compounds, 20% hits. AID 651939
rCAG bind conf: r(CAG) RNA repeat binding, confirmation. shares compounds with rCAG binder. TO-PRO-1 dye displacement fluorescence. inhibition, % at 3 µM. 4,300 compounds, 70% hits;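 active means inhibition above a per-plate cutoff, the mean inhibition of sample wells plus 3 SD, cut at about 35% in these data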;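 further: loss of TO-PRO-1 fluorescence as compound displaces dye from 1x1 AA loop RNA; 0% = DMSO only wells and 100% = 100 µM mitoxantrone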
dCAG dye counter: counter-screen for rCAG RNA binders: DNA CAG dye complex inhibitors. 4,300 compounds, 94% hits. shares compounds with rCAG binder. d(CAG) DNA oligo TO-PRO-1 dye displacement, fluorescence. inhibition, % at 3 µM. AID 652068;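 active means inhibition above its plate's cutoff, the mean test-well inhibition plus 3 SD, cut at about 4.8% in these data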;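 further: 0% = DNA dye mix with DMSO and 100% = 100 µM mitoxantrone; hits displace the dye from DNA and so lower well fluorescence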
DNA CAG DR: DNA CAG dye complex inhibition, dose response counter-screen. shares compounds with rCAG binder. DNA CAG/GTC duplex TO-PRO-1 dye displacement fluorescence. IC50, µM. 250 compounds, 20% hits; in the data active means IC50 below about 10 µM
Starred values were filed as active, the others as inactive; i = inactive; / = no result shown. A selection: hits, their analogues and other compounds. The true share with any hit is near 2.6%. Unless noted, no stated cut-off is given here; in the data, active means IC50 below about 9 µM; inactive means the rest.

SMILES	NR2E3 ag-1	PG9 Ab binder	Rev-erbA mod	rCAG binder	NR2E3 ag-2	NR2E3 agonist cf	PPARg-NCOR2 ag	PG9 binder conf	PGV04 Ab binding	others
CC(=O)C[C@@H](O)CC(=O)[C@@H]1OC(=O)CCCCCCCc2ccccc21	/	1	0	1	-15	/	/	/	/
Cc1ccc(-n2c(=S)[nH]c3c(oc4ccccc43)c2=O)cc1	20*	18*	1	3	-41	43*	34*	17*	7	PG9 bind DR=>67;PGV04 DR counter=>67;PG126 binding DR=>67
Cc1cccn2c(=O)nc(SCC(=O)N3CCC(C)CC3)nc12	-1	-1	-4	-5	-23	/	/	/	/
NS(=O)(=O)c1cc(C(=O)NC2CCSc3ccccc32)ccc1Cl (stereo not given)	20*	1	-15	80*	-12	7	-2	/	/	rCAG bind conf=81*;dCAG dye counter=49*
O=C1C(=O)N(Cc2cccnc2)C(c2cccc(Br)c2)/C1=C(/O)c1ccc2c(c1)OCO2 (stereo not given)	47*	37*	6	4	-5	27*	31*	39*	46*
O=C(O)c1ccc2c(c1)[C@@H]1C=CC[C@@H]1[C@H](c1ccccn1)N2	48*	-1	-3	82*	-35	12	9	/	/
COc1ccc2nc(NC(=O)CSc3nc4ccccc4o3)sc2c1	20*	21*	18	5	14	9	16	27*	45*
Cc1nn(CCc2nn[nH]n2)c2nc(-c3ccc(Br)cc3)cc(C(F)(F)F)c12	25*	19*	1	44*	4	37*	33*	27*	37*	rCAG bind conf=71*;dCAG dye counter=25*;DNA CAG DR=i
O=c1c2oc3ccccc3c2[nH]c(=S)n1-c1ccccc1	50*	17*	8	1	-6	45*	45*	14*	13*	PG9 bind DR=i;PGV04 DR counter=i;PG126 binding DR=i
CC1C(=O)C(C)C(c2cc(Br)ccc2O)NC1c1cc(Br)ccc1O (stereo not given)	/	-3	1	9	-16	/	/	/	/
CCc1cc2c(-c3ccccc3)cc(=O)oc2cc1OCC(C)=O	3	-1	1	-2	1	/	/	/	/
O=C(NN1C(=O)/C(=C/C=C/c2ccco2)SC1=S)c1ccncc1	25*	-2	-27	77*	-16	1	8	/	/	rCAG bind conf=81*;dCAG dye counter=48*
N#Cc1c(-c2ccco2)nc(SCC(=O)Nc2cccc(Cl)c2)[nH]c1=O	26*	15*	-3	72*	-27	7	22*	28*	32*	rCAG bind conf=72*;dCAG dye counter=27*;DNA CAG DR=i

Compound activity deposited in PubChem by several laboratories.
